Test results taken from ChEMBL document CHEMBL1125489, “Antitumor agents. 134. New shiraiachrome-A- and calphostin-C-related perylene derivatives as cytotoxic and antiviral agents and inhibitors of protein kinase C” (1992).
Values after ≈ are worked out from the molar mass of the structure shown. Values joined by “and” are separate entries in the source; they are usually repeats but may differ in a detail not shown here. Identical values can stand only once. Active and inactive are the calls of the source. The calls are words filed in the database; no cut-off is given here.

How the values were obtained:
[1] = biological target: T1, Protein kinase C (PKC) (Homo sapiens) (UniProt O94806+P41743+P17252+P05129+Q05655+P05771+Q05513+Q02156+P24723+Q15139+Q04759); assay: Inhibition of protein kinase C(PKC); type: protein assay
Method in brief: (§1)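 Compound added in DMSO, with DMSO-only controls. Reaction started with PKC (1 μg/mL) and stopped with ice-cold TCA plus BSA. Precipitate collected on GF/C filters and counted by β scintillation.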

Vero [2] = assay: Antiviral activity against HSV-1 in vero cells; type: functional; conditions: Chlorocebus sabaeus, read-out: ED50
Method in brief: (§2)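 Confluent Vero cells infected at 3 PFU/cell with HSV-1 (Kos) or HSV-2 (333) in RPMI-1640 with 2% FCS. Drugs added during inoculation as two-fold serial dilutions (final 100, 50, 25, 12.5 μg/mL). Cytopathic effect scored by microscopy after 24 h.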

Vero [3] = assay: Antiviral activity against HSV-2 in vero cells; type: functional; conditions: Chlorocebus sabaeus, read-out: ED50; method in brief: as §2
P388 = assay: Cytotoxic concentration against P388 tumor cells.; type: functional; conditions: Mus musculus, read-out: ED50 (the source's name)
Method in brief: (§3)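 Tumor cells exposed 3 days to drug at 0.1, 1 and 10 μg/mL. ED50 is the concentration giving 50% reduction in cell number, estimated from the degree of inhibition at these three concentrations.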

A549 [4] = assay: Cytotoxic concentration against A-549 tumor cells.; type: functional; conditions: Homo sapiens, read-out: ED50 (the source's name); method in brief: as §3
HCT-8 = assay: Cytotoxic concentration against HCT-8 tumor cells.; type: functional; conditions: Homo sapiens, read-out: ED50 (the source's name); method in brief: as §3
[5] = Cytotoxic concentration against RPMI-7951 tumor cells.; type: functional; conditions: Homo sapiens, read-out: ED50 (the source's name); method in brief: as §3
[6] = Cytotoxic concentration against TE-671 tumor cells.; type: functional; conditions: Homo sapiens, read-out: ED50 (the source's name); method in brief: as §3
[7] = biological target: Protein kinase C, PKC; classical/novel (Homo sapiens) (UniProt O94806+P17252+P05129+Q05655+P05771+Q02156+P24723+Q15139+Q04759); assay: Inhibition of protein kinase C(PKC), inhibition of phorbol binding by 80-100% at 38 uM; type: protein assay
KB 3-1 = assay: Cytotoxic concentration against KB tumor cells.; type: functional; conditions: Homo sapiens, KB 3-1, read-out: ED50; method in brief: as §3
[8] = biological target: T1, Protein kinase C (PKC) (Homo sapiens); assay: Inhibition of protein kinase C(PKC), maximal conc 40 uM; type: protein assay; method in brief: as §1
A549 [9] = assay: Cytotoxic concentration against A-549 tumor cells; Inactive at 10 ug/mL.; type: functional, cell-based; conditions: Homo sapiens; method in brief: as §3

For `O=c1cc(S(=O)(=O)[O-])c2c3c(S(=O)(=O)[O-])cc(O)c4c(=O)cc(S(=O)(=O)[O-])c(c5c(S(=O)(=O)[O-])cc(O)c1c52)c43.[Na+].[Na+].[Na+].[Na+]`, the PKC [1] was 200 µM and > 218 µM, the EC50 (Vero [2]) was 2 µg/mL and the EC50 (Vero [3]) was 10 µg/mL.

In the case of `COc1cc(O)c2c(=O)cc(OC)c3c4c(OC)cc(=O)c5c(O)cc(OC)c(c1c23)c54`, the PKC [1] is reported as > 218 µM, the EC50 (Vero [2]) is reported as 3 µg/mL (≈ 6.91 µM) and the EC50 (Vero [3]) is reported as 15 µg/mL (≈ 34.5 µM).

For `CC(=O)Oc1cc2c3cc(OC(C)=O)c(OC(C)=O)c4cccc(c5cccc(c1OC(C)=O)c52)c43`, the EC50 (P388) was 640 µg/mL (≈ 1320 µM), the PKC [1] was > 218 µM and the EC50 (A549 [4]) was 5410 µg/mL (≈ 11200 µM). For the same compound, the EC50 (HCT-8) was 4160 µg/mL (≈ 8590 µM), the EC50 [5] was 50 µg/mL (≈ 103 µM) and the EC50 [6] was 610 µg/mL (≈ 1260 µM).

Work on `O=c1cc2c3cc(O)c(O)c4cccc(c5cccc(c1=O)c52)c43` yielded a PKC [7] of 14 µM.

For `CC(=O)Oc1cc2c3cc(OC(C)=O)c(=O)c4cccc(c5cccc(c1=O)c52)c43`, the EC50 (P388) was 360 µg/mL (≈ 904 µM), the PKC [1] was 82 µM and the EC50 (A549 [4]) was 3840 µg/mL (≈ 9640 µM). For the same compound, the EC50 (HCT-8) was 560 µg/mL (≈ 1410 µM), the EC50 (KB 3-1) was 0.54 µg/mL (≈ 1.36 µM) and the EC50 [5] was 50 µg/mL (≈ 126 µM). The EC50 [6] was 680 µg/mL (≈ 1710 µM).

In the case of `O=c1cc(O)c2c3c(O)cc(O)c4c(=O)cc(O)c(c5c(O)cc(O)c1c52)c43`, the PKC [1] is reported as > 218 µM.

With `CC(=O)Oc1ccc2c3ccc(OC(C)=O)c4c(=O)cc(OC(C)=O)c(c5c(OC(C)=O)cc(=O)c1c25)c43` the PKC [1] was > 218 µM.

With `COc1c2c3c4c(c(OC)c(=O)c5c(O)cc(OC)c(c6c(OC)cc(O)c(c1=O)c63)c54)[C@@H](C(C)=O)[C@@](C)(O)C2` (stereo in doubt; 1) the PKC [7] was 44 µM.

In the case of `COc1c2c3c4c(c(OC)c(=O)c5c(O)cc(OC)c(c6c(OC)cc(O)c(c1=O)c63)c54)[C@@H](C(C)=O)[C@@](C)(O)C2` (stereo in doubt; 2) [HYPOCRELLIN A], the EC50 (P388) is reported as 390 µg/mL (≈ 714 µM), the EC50 (Vero [2]) is reported as 5 µg/mL (≈ 9.15 µM) and the EC50 (Vero [3]) is reported as 5 µg/mL (≈ 9.15 µM).

With `COc1cc(C(=O)Oc2cc3c4cc(OC(=O)c5cc(OC)c(O)c(OC)c5)c(=O)c5cccc(c6cccc(c2=O)c63)c54)cc(OC)c1O` the PKC [8] was > 40 µM.

For `N=c1cc2c3cc(N)c(O)c4c(O)ccc(c5ccc(O)c(c1=O)c52)c43`, the PKC [1] was 95 µM.

For `COc1cc(C(=O)Oc2cc3c4cc(OC(=O)c5cc(OC)c(OC)c(OC)c5)c(=O)c5cccc(c6cccc(c2=O)c63)c54)cc(OC)c1OC`, the PKC [8] was > 40 µM.

For `CCCCCCCCCCCCCCCCCC(=O)Oc1cc2c3cc(OC(=O)CCCCCCCCCCCCCCCCC)c(=O)c4cccc(c5cccc(c1=O)c52)c43`, the EC50 (KB 3-1) was 5.57 µg/mL (≈ 6.57 µM) and the PKC [8] was > 40 µM.

With `N=c1cc2c3cc(N)c(O)c4cccc(c5cccc(c1=O)c52)c43` the PKC [1] was > 218 µM.

With `O=c1ccc2c3ccc(O)c4c(=O)ccc(c5ccc(O)c1c52)c43` the PKC [1] was > 218 µM.

`CC(=O)/N=c1\ccc2c3ccc(NC(C)=O)c4c(=O)c(OC(C)=O)cc(c5cc(OC(C)=O)c(O)c1c25)c43` showed a PKC [1] of 89 µM.

In the case of `O=c1ccc2c3ccc(=O)c4cccc(c5cccc1c52)c43`, the EC50 (P388) is reported as 4350 µg/mL (≈ 15400 µM), the PKC [1] is reported as > 218 µM and the ED50 (A549 [9]) is reported as “inactive”. It also gave an EC50 [5] of 8.9 µg/mL (≈ 31.5 µM) and an EC50 [6] of 5210 µg/mL (≈ 18500 µM).

For `CC(=O)Oc1cc(O)c2c(=O)cc(OC(C)=O)c3c4c(OC(C)=O)cc(=O)c5c(O)cc(OC(C)=O)c(c1c23)c54`, the PKC [1] was > 218 µM.

For `O=C(/C=C/c1ccccc1)Oc1cc2c3cc(OC(=O)/C=C/c4ccccc4)c(=O)c4cccc(c5cccc(c1=O)c52)c43`, the EC50 (KB 3-1) was 5.5 µg/mL (≈ 9.57 µM), the EC50 [5] was 5.5 µg/mL (≈ 9.57 µM) and the PKC [8] was > 40 µM.
